We go through one compound from ChEMBL document CHEMBL4396943, “The tetrahydroxanthone-dimer phomoxanthone A is a strong inducer of apoptosis in cisplatin-resistant solid cancer cells” (Bioorg Med Chem, 2019).

SMILES strings stand for the structures. Active and inactive are the calls of the source. The rule behind the calls is not given here.

For test [1], the system named is A2780. Briefly: Cell cycle arrest in human A2780 cells assessed as accumulation at G1 phase at 1 uM incubated for 24 hrs by propidium iodide staining based flow cytometry (reference value: 61.8%). Type of test: functional. A digest of the protocol:
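After 24 h exposure, cells washed in ice-cold PBS. About 2 million cells fixed in cold 70% ethanol at −20 °C for at least 24 h. Stained with 0.1% Triton X-100, 200 µg/ml RNase A and 20 µg/ml propidium iodide in PBS, 15 min at 37 °C in the dark. DNA content read by flow cytometry with doublet discrimination. Medium as untreated control, paclitaxel as G2/M control. Three independent experiments.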

For a further test, the system named is KYSE-510. Briefly: Antiproliferative activity against human cisplatin resistant KYSE-510 cells assessed as reduction in cell viability incubated for 72 hrs by MTT assay. It is filed as functional, cell-based. The conditions noted are these: KYSE-510, 72 h. A digest of the protocol:
(§1)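 Cells seeded overnight in 96-well plates, then exposed to increasing concentrations (compound dissolved in DMSO, diluted in medium) for the stated time. MTT (5 mg/ml in PBS) added for 15 min, formazan dissolved in DMSO, absorbance read at 544 nm minus 690 nm background. IC50 = concentration giving 50% signal decrease. At least three independent experiments in triplicate.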

Test [2] has as its system A2780. Briefly: Induction of apoptosis in human A2780 cells assessed as decrease in cIAP expression at 5 uM incubated for 24 hrs by proteome profiler analysis. It is filed as functional, cell-based. In a few lines: (§2)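 A2780 cells treated 24 h with 5 µM, then apoptosis-related proteins read on an antibody array (Proteome Profiler human apoptosis array) per kit instructions.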

Test [3] concerns A2780. In words: Induction of apoptosis in human A2780 cells assessed as accumulation in subG1 phase incubated for 24 hrs by propidium iodide staining based flow cytometry (reference value: 10%). It is filed as functional. In a few lines: (§3)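 Cells plated in 24-well plates (about 100,000/well) for one day, then treated 24 h. Where used, caspase inhibitor Q-VD-OPh (20 µM) was added 1 h before. Cells lysed in hypotonic buffer (0.1% sodium citrate, 0.1% Triton X-100, 100 µg/ml propidium iodide) overnight at 4 °C in the dark. Sub-G1 fraction read by flow cytometry. Medium control, cisplatin positive control.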
In general terms: In flow cytometry, cells or beads pass a laser one at a time.

Test [4] has as its system A2780cisR. Briefly: Antiproliferative activity against human A2780cisR cells assessed as reduction in cell viability incubated for 48 hrs by MTT assay. Type of test: functional, cell-based. In a few lines:
as §1

Test [5] relates to A2780. Briefly: Ratio of IC50 for antiproliferative activity in human A2780 cells assessed as reduction in cell viability incubated for 24 hrs by MTT assay to IC50 for antiproliferative activity in human A2780 cells assessed as reduction in cell viability incubated for 72 hrs by MTT assay. Type of test: functional. In a few lines:
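MTT assay as for the viability IC50s (overnight seeding, MTT 15 min, DMSO solubilisation, 544/690 nm), with PXA incubation for 24 h versus 72 h. IC50 is the concentration giving a 50% signal decrease. At least three independent experiments.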

The subject of test [6] is A2780cisR. Briefly: Induction of apoptosis in human A2780cisR cells assessed as increase in intracellular calcium level at 10 to 30 uM incubated for 30 mins in presence of 1 mM extracellular calcium by fluorimetry. Type of test: functional, cell-based. In a few lines:
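Cells seeded in 96-well plates overnight, washed twice with Krebs-HEPES buffer, loaded 1 h at 37 °C in the dark with Oregon Green BAPTA-1 AM (final 3 µM) and Pluronic F-127. Buffer replaced, PXA added, fluorescence at 544 nm recorded for 30 min, with or without 1 mM extracellular Ca2+. Three experiments, mean ± SEM.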
On the technique in general: Calcium flux is commonly read through the fluorescence of an indicator in the cells.

Test [7] has as its system A2780. Briefly: Induction of apoptosis in human A2780 cells assessed as decrease in claspin expression at 5 uM incubated for 24 hrs by proteome profiler analysis. It is filed as functional, cell-based. In a few lines:
as §2

In test [8] the test system is A2780. In words: Induction of apoptosis in human A2780 cells assessed as increase in caspase 3 cleavage at 5 uM incubated for 24 hrs by proteome profiler analysis. Type of test: functional, cell-based. In a few lines: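 A2780 and A2780CisR cells treated 24 h with 5 µM PXA; apoptosis-related proteins profiled with a human apoptosis antibody array following kit instructions.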

The subject of a further test is J82. Briefly: Induction of apoptosis in human J82 cells assessed as depolarization of mitochondrial membrane potential at 5 to 10 uM incubated for 2 hrs by hoechst 33342 staining based fluorescence microscopy. It is filed as functional. In a few lines:
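J82 cells treated 2 h with PXA, then labelled 20 min with TMRE plus Hoechst 33342. ΔΨm read by high-content fluorescence imaging. Untreated medium and 20 µM CCCP served as controls.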

In test [9] the test system is A2780cisR. Briefly: Antiproliferative activity against human A2780cisR cells assessed as reduction in cell viability incubated for 72 hrs by MTT assay. Type of test: functional, cell-based. A digest of the protocol: as §1
On the technique in general: Formazan colour is commonly taken as a measure of viable cells.

Test [10] has as its system A2780cisR. Briefly: Induction of apoptosis in human A2780cisR cells assessed as nuclear condensation by measuring reduced size and increased intensity of nuclei at 10 uM incubated for 24 hrs by hoechst 33342 staining based fluorescence microscopy. It is filed as functional, cell-based.
For another test, the system named is HCT-116. In words: Potency index, ratio of cisplatin IC50 to compound IC50 for antiproliferative activity in human HCT116 cells assessed as reduction in cell viability incubated for 72 hrs by MTT assay. Type of test: functional. In a few lines:
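Cells seeded in 96-well plates overnight, exposed 72 h to increasing concentrations. MTT (5 mg/ml) added for 15 min, formazan dissolved in DMSO, absorbance read at 544 nm with 690 nm background subtracted. IC50 is the concentration reducing signal by 50%. Three independent experiments in triplicate. CisR sublines made by weekly intermittent cisplatin exposure for 24–30 weeks.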

The subject of test [11] is A2780. In words: Induction of apoptosis in human A2780 cells assessed as accumulation in subG1 phase at 1 uM incubated for 24 hrs by propidium iodide staining based flow cytometry (reference value: 10%). It is filed as functional. In a few lines: as §3
Test [12] has as its system A2780cisR. Briefly: Antiproliferative activity against human A2780cisR cells assessed as reduction in cell viability incubated for 24 hrs by MTT assay. Type of test: functional, cell-based. A digest of the protocol:
as §1

For the compound `CC(=O)OC[C@]12Oc3c(-c4ccc(O)c5c4O[C@@]4(COC(C)=O)C(=C(O)C[C@@H](C)[C@H]4OC(C)=O)C5=O)ccc(O)c3C(=O)C1=C(O)C[C@@H](C)[C@H]2OC(C)=O` [PHOMOXANTHONE A], the Activity was determined as 63.3% in the test with A2780 [1], 70% in the test on A2780 [3], 100% with J82 and 42% in the test with A2780 [11]. Besides, the IC50 in the test with KYSE-510 was 0.79 µM; in the test with A2780cisR [4] (read-out: IC50) it was 1.18 µM; in the test on A2780cisR [4] (read-out: pIC50 (converted)) it was 1.17 µM; in the test with A2780cisR [9] (read-out: IC50), 1.37 to 1.38 µM; with A2780cisR [9] (read-out: pIC50 (converted)), 1.38 µM; in the test on A2780cisR [12] (read-out: IC50), 1.88 µM. For the same compound, the IC50 in the test with A2780cisR [12] (read-out: pIC50 (converted)) is 1.86 µM. Besides, the result with A2780 [2], with A2780cisR [6], in the test on A2780 [7], in the test with A2780 [8] and in the test with A2780cisR [10] was Active. The figures for the “Ratio IC50” value in the test with A2780 [5] and with HCT-116 were 2.5 and 2 - 10, respectively.
